Key:
[1] = Reversal of multidrug resistance in human 2780AD cells assessed as accumulation of calcein at 2.5 ug/mL after 15 mins by fluorescence technique relative to verapamil; type: functional, A2780 ADR
Procedure, shortened: (§1)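 Same 2780AD set-up: 24 h pre-culture, then a 15 min compound pre-exposure (DMSO/PBS(-) dilution), calcein AM added (1 µM in PBS(-) as added) for 60 min, cold PBS(-) washes, and a calcein fluorescence read. Accumulation is expressed relative to that obtained with verapamil at the same concentration, mean of triplicates.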

[2] = Reversal of multidrug resistance in human 2780AD cells assessed as accumulation of calcein at 25 ug/mL after 15 mins by fluorescence technique relative to control; type: functional, A2780 ADR
Procedure, shortened: (§2)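 MDR ovarian 2780AD cells (RPMI-1640, 10% FBS), ca. 1 × 10^5 per well, held 24 h at 37 °C in 5% CO2. Compounds in DMSO diluted with PBS(-) were added 15 min before calcein AM (1 µM in PBS(-) as added), incubated 60 min, then washed with cold PBS(-). Calcein fluorescence is given as a percentage of untreated control, mean of triplicates.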

[3] = Reversal of multidrug resistance in human 2780AD cells assessed as accumulation of calcein at 0.25 ug/mL after 15 mins by fluorescence technique relative to verapamil; type: functional, A2780 ADR; procedure, shortened: as §1
[4] = Reversal of multidrug resistance in human 2780AD cells assessed as accumulation of calcein at 2.5 ug/mL after 15 mins by fluorescence technique relative to control; type: functional, A2780 ADR; procedure, shortened: as §2
[5] = Growth inhibition of human WI38 cells after 48 hrs by WST8 assay; type: cell-based; conditions: WI-38, 48 h
Procedure, shortened: (§3)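 Cells seeded at ca. 5000 per well, held 24 h at 37 °C in 5% CO2, then exposed 48 h to samples dissolved in DMSO. Media with 10% FBS: WI-38 in Eagle's MEM, VA-13 in RITC 80-7, HepG2 in D-MEM. WST-8 formazan read at 450 nm. Viability is background-corrected versus control, IC50 is taken from viability–concentration plots, and values are means of three independent experiments.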

[6] = tested on: HepG2; test: Growth inhibition of human HepG2 cells after 48 hrs by WST8 assay; type: functional, cell-based; conditions: HepG2, 48 h; procedure, shortened: as §3
[7] = Reversal of multidrug resistance in human 2780AD cells assessed as accumulation of calcein at 25 ug/mL after 15 mins by fluorescence technique relative to verapamil; type: functional, A2780 ADR; procedure, shortened: as §1
[8] = Reversal of multidrug resistance in human 2780AD cells assessed as accumulation of calcein at 0.25 ug/mL after 15 mins by fluorescence technique relative to control; type: functional, A2780 ADR; procedure, shortened: as §2
[9] = tested on: WI-38 VA13; test: Growth inhibition of human VA13 cells after 48 hrs by WST8 assay; type: functional, cell-based; conditions: WI-38 VA13, 48 h; procedure, shortened: as §3

IC50 [6] [µM] | SMILES | Activity [1] [%] | Activity [2] [%] | Activity [3] [%] | Activity [4] [%] | IC50 [5] [µM] | Activity [7] [%] | Activity [8] [%] | IC50 [9] [µM]
185 | COc1cc(C(=O)[C@@H]2C(=O)OC[C@H]2Cc2cc(OC)c3c(c2)OCO3)cc(OC)c1O |  |  |  |  | 172 |  |  | 127
198 | COc1cc(/C=C2/C(=O)OC[C@H]2Cc2cc(OC)c3c(c2)OCO3)cc(OC)c1O | 93 | 114 | 87 | 90 | 241 | 86 | 90 | 157
> 231 | COc1cc([C@@H](O)[C@H]2C(=O)OC[C@@H]2Cc2cc(OC)c3c(c2)OCO3)cc(OC)c1O | 96 | 104 | 88 | 93 | > 231 | 78 | 91 | 229
162 | COc1cc(C[C@@H]2C(=O)OC[C@H]2Cc2cc(OC)c3c(c2)OCO3)cc(O)c1O | 86 | 120 | 110 | 91 | 141 | 84 | 98 | 181
204 | COc1cc(C[C@@H]2C(=O)OC[C@H]2Cc2cc(OC)c3c(c2)OCO3)cc(OC)c1O | 94 | 129 | 83 | 91 | 195 | 97 | 86 | 130

Further lines, the compound ahead of its results:

SMILES | IC50 [6] [µM] | Activity [1] [%] | Activity [2] [%] | Activity [3] [%] | Activity [4] [%] | IC50 [5] [µM] | Activity [7] [%] | Activity [8] [%] | IC50 [9] [µM]
COc1cc(C[C@@H]2C(=O)OC[C@H]2Cc2cc(OC)c3c(c2)OCO3)cc(OC)c1OC | 42.8 | 102 | 155 | 92 | 99 | > 232 | 116 | 96 | 118
COc1cc(C[C@@H]2C(=O)OC[C@H]2Cc2cc(OC)c3c(c2)OCO3)ccc1O | 200 | 89 | 85 | 74 | 86 | > 259 | 64 | 77 | 210
COc1cc(C[C@@H]2COC(=O)[C@H]2Cc2cc(OC)c3c(c2)OCO3)cc2c1OCO2 | 208 | 86 | 116 | 104 | 91 | > 241 | 81 | 93 | 130
COc1cc(C[C@@H]2COC(=O)[C@H]2Cc2ccc3c(c2)OCO3)cc2c1OCO2 | > 260 | 70 | 96 | 102 | 74 | > 260 | 67 | 91 | > 260
COc1cc(C[C@@H]2C(=O)OC[C@H]2Cc2ccc3c(c2)OCO3)cc2c1OCO2 | 26.4 | 103 | 124 | 90 | 109 | > 260 | 86 | 80 | 23.2
COc1cc(C[C@@H](CO)[C@H](CO)Cc2cc(OC)c3c(c2)OCO3)cc2c1OCO2 | 151 | 107 | 121 | 93 | 103 | 185 | 91 | 97 | 219
COc1cc(C[C@@H]2C(=O)OC[C@H]2Cc2ccc3c(c2)OCO3)cc(OC)c1O | > 260 | 97 | 127 | 90 | 94 | > 259 | 96 | 93 | 183
COc1cc(C[C@H](COC(C)=O)[C@@H](COC(C)=O)Cc2cc(OC)c3c(c2)OCO3)cc2c1OCO2 | > 199 |  |  |  |  | > 199 |  |  | > 199
COc1cccc2c1C(=O)c1c(O)c3c(c(O)c1C2=O)C[C@@](O)(C(=O)CO)C[C@@H]3O[C@H]1C[C@H](N)[C@H](O)[C@H](C)O1 [DOXORUBICIN] | 0.69 |  |  |  |  | 0.38 |  |  | 0.22
CC(=O)O[C@H]1C(=O)[C@@]2(C)[C@H]([C@H](OC(=O)c3ccccc3)[C@]3(O)C[C@H](OC(=O)[C@H](O)[C@@H](NC(=O)c4ccccc4)c4ccccc4)C(C)=C1C3(C)C)[C@]1(OC(C)=O)CO[C@@H]1C[C@@H]2O [PACLITAXEL] | 6.9 |  |  |  |  | 0.034 |  |  | 0.0043
COc1ccc(CCN(C)CCCC(C#N)(c2ccc(OC)c(OC)c2)C(C)C)cc1OC (centres undefined) [VERAPAMIL] |  |  | 144 |  | 106 |  |  | 104 | 
